According to publication PMC8653574 (Bioorganic & medicinal chemistry letters, 2018):
Entries after “also recorded” stand apart in the source; their conditions may differ.

Tests used:
Type in all cases: cell-based, human
[1] = tested on: reactive oxygen species (ROS) in C4–2 cells; experiment: ROS accumulation by DCFDA staining; conditions: 10 μM, 48 h
Summary of the method: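 C4–2 cells were left untreated or exposed for 48 h to test compound at 10 μM or H2O2 at 10 μM as positive control. Intracellular ROS was stained with DCFDA and quantified.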

C4–2 cells [2] = experiment: Wound healing; conditions: 12 h, 24 h and 48 h
Summary of the method: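 A scratch was made in a C4–2 monolayer. The wounded cells were incubated for a further 12, 24 and 48 h. Images were taken at the start and at each interval to assess migration.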

C4–2 cells [3] = experiment: DNA ladder; conditions: 10 μM, 48 h
C4–2 cells [4] = experiment: Acridine orange/ethidium bromide; conditions: 48 h incubation
Summary of the method: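 C4–2 cells were double-stained with acridine orange, which marks live and dead cells, and ethidium bromide, which marks dead cells only. Cell morphology was then examined to tell apoptosis from necrosis.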

[5] = tested on: PARP1 cleavage in C4–2 cells; experiment: PARP1 cleavage assay; conditions: C4–2 cells treated with compound

Molecule | ROS level (DCFDA staining) [1] | inhibition of cell migration (C4–2 cells [2]) | DNA ladder formation (C4–2 cells [3]) | AO/EB staining: mode of cell death (C4–2 cells [4]) | PARP1 cleavage (cleaved PARP level) [5]
H2O2 | high DCFDA staining |  |  |  | 
COc1ccc2c(C3CC(c4ccncc4)=NO3)c[nH]c2c1 (stereo not drawn) [6c] |  | potently inhibit C4–2 cell migration; also recorded: strong anti-cell motility property | triggered the formation of DNA ladder | triggered apoptosis | induced apoptosis
Cc1c(C2CC(c3ccncc3)=NO2)c2ccccc2n1Cc1ccc(Cl)cc1 (stereo not drawn) [6i] |  | potently inhibit C4–2 cell migration; also recorded: strong anti-cell motility property | triggered the formation of DNA ladder | triggered apoptosis | induced apoptosis
